In publication PMC8680456 (Advanced therapeutics, 2021):

Legend:
[1] = tested on: RIP3; assay: Liver toxicity by RIP3 expression; details: mouse, in vivo
[2] = tested on: ABCA1; assay: ABCA1 and CD68 immunofluorescence in aortic roots; type: in vivo; details: LDLR KO mice, eight weeks of twice weekly injections, versus PBS control, n≥6
In short: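 LDLR KO male and female mice, obtained at 4 weeks, fed high-fat diet 14 weeks, then given tail-vein injections twice weekly for 8 weeks under isoflurane; PBS controls. Perfused with PBS and 2% paraformaldehyde; aortic roots sectioned. Blocked in TBST (0.1% Triton) with 10% horse serum 1 h RT; anti-CD68 (1:500) and anti-ABCA1 (1:1000) overnight 4 °C. Fluorescence pixel intensity quantified; two-factor ANOVA, Dunnett's vs PBS, n≥6.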

[3] = tested on: cholesterol-laden macrophages; assay: PA colocalization with cholesterol; type: cell-based; details: 32 μM LXR or PA epitope equivalents, 24 hours
[4] = Cleavage of niche-responsive LXR PAs; type: physicochemical; details: 1 mM PA, 37 °C
In short: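 Linker-bearing PAs at 1 mM in PBS. ROS-linked: 250 μM H2O2 + 50 μM CuSO4. NDEC-linked: 10 mM TCEP. SPDP-linked: 10 mM TCEP or 10 mM DTT. PBS-only controls. Incubated at 37 °C, 5% CO2; sampled at 24 h, 4 and 7 days; stored −20 °C. LC-MS: C18 UPLC column at 40 °C, electrospray 4.7 kV, capillary 350 °C, 150–2000 m/z, 120,000 resolution.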

## O=C(O)Cc1cccc(OCCCN(Cc2cccc(C(F)(F)F)c2Cl)CC(c2ccccc2)c2ccccc2)c1 [LXR, GW3965]
[1]
  liver toxicity by RIP3 expression: Liver toxicity was observed
[2]
  ABCA1 expression relative to number of CD68+ macrophages: significant increase in ABCA1 expression
[3]
  confocal microscopy observation of cholesterol-laden macrophages: appeared to be undergoing cell death

## C16-VVAAEE-PEG4-K-PPPPP-K(Mtt) [ROS-LXR PA]
[4]; 250 μM H2O2 + 50 μM CuSO4 in PBS, 1 week, LC-MS
  PA cleavage after 1 week: completely cleaved

## C16-VVAAEE-PEG4-NDEC-K(LXR) [NDEC-LXR PA]
[4]; 10 mM TCEP in PBS, day 4, LC-MS
  PA cleavage by day 4: complete cleavage
